This is an account of results in ChEMBL document CHEMBL1144529, “A library of novel hydroxamic acids targeting the metallo-protease family: design, parallel synthesis and screening” (Bioorg Med Chem, 2007).

The structures appear in SMILES notation.

For orientation: IC50 means the concentration needed to halve the response being measured.

This test addresses T1, Aminopeptidase N (Sus scrofa, UniProt P15145).
T1 sequence (P15145 whole entry): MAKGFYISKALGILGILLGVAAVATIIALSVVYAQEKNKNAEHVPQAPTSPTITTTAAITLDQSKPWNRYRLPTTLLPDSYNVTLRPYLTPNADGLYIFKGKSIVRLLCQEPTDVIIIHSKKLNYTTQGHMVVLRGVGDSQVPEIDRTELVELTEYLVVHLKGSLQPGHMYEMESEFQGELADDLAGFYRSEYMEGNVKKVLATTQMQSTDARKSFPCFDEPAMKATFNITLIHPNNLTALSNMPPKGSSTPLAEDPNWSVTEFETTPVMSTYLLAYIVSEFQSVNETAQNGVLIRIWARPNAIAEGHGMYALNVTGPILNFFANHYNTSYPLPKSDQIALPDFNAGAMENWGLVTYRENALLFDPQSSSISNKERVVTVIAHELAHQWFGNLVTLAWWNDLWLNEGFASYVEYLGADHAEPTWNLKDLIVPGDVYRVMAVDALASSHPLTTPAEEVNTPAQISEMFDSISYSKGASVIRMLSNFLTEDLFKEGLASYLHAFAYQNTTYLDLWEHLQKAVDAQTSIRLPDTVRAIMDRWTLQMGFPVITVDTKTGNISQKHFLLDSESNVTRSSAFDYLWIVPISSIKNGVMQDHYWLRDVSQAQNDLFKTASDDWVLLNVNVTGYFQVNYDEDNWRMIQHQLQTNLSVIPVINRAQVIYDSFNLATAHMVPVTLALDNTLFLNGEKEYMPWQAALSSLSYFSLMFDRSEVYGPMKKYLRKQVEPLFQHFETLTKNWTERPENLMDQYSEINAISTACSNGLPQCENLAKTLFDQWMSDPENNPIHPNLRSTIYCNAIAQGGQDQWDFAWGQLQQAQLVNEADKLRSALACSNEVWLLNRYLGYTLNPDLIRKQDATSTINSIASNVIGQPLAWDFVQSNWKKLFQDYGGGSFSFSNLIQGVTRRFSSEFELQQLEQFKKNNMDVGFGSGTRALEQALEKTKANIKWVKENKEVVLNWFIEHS
As to the kind of experiment: Inhibition of microsomal […] aminopeptidase in pig kidney. The method in brief:
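Porcine kidney microsomal APN, ammonium sulfate suspension diluted 600-fold in Tris-HCl (25 mM, pH 7.4). Activity compared with enzyme run without inhibitor.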
On to `O=C(NO)C(Cc1ccccc1)C(=O)NCc1ccccc1` (centres undefined), for which the IC50 was above 10 µM.

Compound `CC(C)CC(C(=O)NO)C(=O)NCCc1ccccc1` (centres undefined) came in with a half-inhibitory concentration (IC50) of 0.984 µM. This counts as sub-micromolar.

In turn, `Cn1c(CC(C(=O)NO)C(=O)NCc2ccccc2)nc2ccccc21` (centres undefined) came in with an IC50 of 0.718 µM.

In the case of `CC(C)CC(C(=O)NO)C(=O)NC1CCc2ccccc2C1` (centres undefined), 3.04 µM corresponded to half-maximal inhibition (IC50).

Compound `CC(C)CC(C(=O)NO)C(=O)NCCCCc1ccccc1` (centres undefined) displayed an IC50 of 0.082 µM. Compared with the last compound, the IC50 is about 37-fold lower.

`CC(C)CC(C(=O)NO)C(=O)NCc1ccccc1` (centres undefined) gave a 50% inhibitory concentration (IC50) of 0.59 µM. This IC50 lies about 7.2-fold higher than the previous one.

Consider `O=C(NO)C(Cc1cccc(Oc2ccccc2)c1)C(=O)NCc1ccccc1` (centres undefined), for which the IC50 is above 10 µM.

In turn, `O=C(NO)C(Cc1cccc(Oc2ccccc2)c1)C(=O)NCCCCc1ccccc1` (centres undefined) showed an IC50 above 10 µM.

In turn, `CC(C)CC(C(=O)NO)C(=O)N1CCC(Cc2ccccc2)CC1` (centres undefined) displayed an IC50 of 0.452 µM. That is a sub-micromolar value.

`O=C(NO)C(Cc1ccccc1)C(=O)NCCCCc1ccccc1` (centres undefined) gave a concentration for half-maximal inhibition (IC50) above 10 µM.

Regarding `CC(C)CC(C(=O)NO)C(=O)NCCCc1ccccc1` (centres undefined), half-maximal inhibition (IC50) was put at 0.528 µM. That is a sub-micromolar value.

As for `CC(C)CC(C(=O)NO)C(=O)NCc1cccc(Oc2ccccc2)c1` (centres undefined), the half-inhibitory concentration (IC50) turned out to be 0.443 µM. The IC50 values of the last two compounds are within 1.5-fold of each other.

Regarding `CC(C)CC(C(=O)NO)C(=O)NCc1ccc(F)cc1` (centres undefined), the concentration for half-maximal inhibition (IC50) was 3 µM.

`CC(C)CC(C(=O)NO)C(=O)NCc1ccc(Cl)cc1` (centres undefined) registered a 50% inhibitory concentration (IC50) of 2.52 µM.
